Measurements published in ChEMBL document CHEMBL5523707, “Novel Inhibitory Site Revealed by XAP044 Mode of Action on the Metabotropic Glutamate 7 Receptor Venus Flytrap Domain” (J Med Chem, 2024).
Calls of active or inactive are those of the source. The rule behind the calls is not given here.

Tests used:
Rattus norvegicus = species on record: Rattus norvegicus; experiment: Ratio of pEC50 for antagonist activity against LSP4-202-induced rat mGlu7 activation transfected in HEK293 cells co-transfected with chimeric Gqi9 assessed as decrease in LSP4-202 potency to pEC50 for LSP4-202-induced rat mGlu7 activation transfected in HEK293 cells co-transfected with chimeric Gqi9; format: cell-based
Procedure, shortened: (§1)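 IP-One HTRF IP1 read-out in HEK293 transiently expressing rat mGlu7 plus chimeric Gqα9, 24 h after electroporation. LSP4-2022 concentration-response was tested with derivatives at 30 or 100 µM. Gives pEC50, pEC50/pEC50 control ratio, and max as % of LSP4-2022 maximal effect over basal. Triplicates, n independent experiments; paired t-test.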

[1] = target: Metabotropic glutamate receptor 7 (Rattus norvegicus) (UniProt P35400); experiment: Antagonist activity against LSP4-202-induced rat mGlu7 activation transfected in HEK293 cells co-transfected with chimeric Gqi9 assessed as decrease in LSP4-202 potency by measuring LSP4-202 maximum efficacy at 30 to 100 uM incubated for 24 hrs by IP-one HTRF assay relative to control; format: functional, cell-based; details: filed as antagonist, dose 30-100 µM; procedure, shortened: as §1
[2] = target: Metabotropic glutamate receptor 7 (Rattus norvegicus) (UniProt P35400); experiment: Antagonist activity against LSP4-202-induced rat mGlu7 activation transfected in HEK293 cells co-transfected with chimeric Gqi9 assessed as decrease in LSP4-202 potency by measuring LSP4-202 pEC50 incubated for 24 hrs by IP-one HTRF assay; format: functional, cell-based; procedure, shortened: as §1

Chain of Metabotropic glutamate receptor 7 (Rattus norvegicus) (P35400 whole entry): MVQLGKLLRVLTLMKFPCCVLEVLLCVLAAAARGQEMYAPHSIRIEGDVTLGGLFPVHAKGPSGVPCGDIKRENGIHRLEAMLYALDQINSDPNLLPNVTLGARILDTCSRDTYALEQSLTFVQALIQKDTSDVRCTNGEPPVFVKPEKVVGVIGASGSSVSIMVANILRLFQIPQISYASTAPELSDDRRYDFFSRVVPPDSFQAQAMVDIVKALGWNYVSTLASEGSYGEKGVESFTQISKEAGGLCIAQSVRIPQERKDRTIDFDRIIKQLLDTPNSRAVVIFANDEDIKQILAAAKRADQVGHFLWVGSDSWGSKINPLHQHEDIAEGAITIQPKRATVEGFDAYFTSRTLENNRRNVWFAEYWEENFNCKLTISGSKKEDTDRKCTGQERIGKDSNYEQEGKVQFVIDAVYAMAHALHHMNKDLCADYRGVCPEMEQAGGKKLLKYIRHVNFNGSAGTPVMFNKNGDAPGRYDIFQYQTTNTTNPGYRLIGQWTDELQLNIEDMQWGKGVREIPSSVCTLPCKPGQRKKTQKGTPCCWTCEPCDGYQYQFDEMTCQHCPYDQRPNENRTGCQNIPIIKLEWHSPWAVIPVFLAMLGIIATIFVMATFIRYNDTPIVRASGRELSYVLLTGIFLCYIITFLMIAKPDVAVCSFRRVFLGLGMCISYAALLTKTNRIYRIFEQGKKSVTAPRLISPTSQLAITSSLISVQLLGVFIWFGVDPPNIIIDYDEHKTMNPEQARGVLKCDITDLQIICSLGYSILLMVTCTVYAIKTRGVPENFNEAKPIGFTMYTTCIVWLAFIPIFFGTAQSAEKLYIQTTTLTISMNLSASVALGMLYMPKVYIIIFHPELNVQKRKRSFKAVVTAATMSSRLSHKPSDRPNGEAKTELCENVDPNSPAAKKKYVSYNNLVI

Row | Compound | Ratio (Rattus norvegicus) | Emax [1] | inhibition [2]
1 | COc1ccc(C(=O)COc2ccc(I)c(C)c2)cc1 | 0.97 | 95.9% | 
2 | O=C(COc1cccc(I)c1)c1ccc(O)cc1 | 1.02 | 102% | 
3 | Cc1ccc(OCC(=O)c2ccc(O)cc2)cc1 | 0.96 | 95.4% | 
4 | O=C(COc1ccc(Cl)cc1Cl)c1ccc(O)cc1 | 0.94 | 92.3% | 
5 | COc1ccc(OCC(=O)c2ccc(O)cc2)cc1OC | 0.99 | 96% | 
6 | COc1ccc(C(=O)COc2ccc(C#N)cc2)cc1 | 0.95 | 89.4% | 
7 | O=c1c2ccc(F)cc2oc2c1oc1ccc(I)cc12 |  |  | inactive
8 | O=C(COc1ccc(Cl)cc1)c1ccc(O)cc1 | 0.83 | 98.5% | 
9 | O=c1c2ccc(O)cc2oc2c1oc1ccc(I)cc12 |  |  | inactive
10 | O=c1c2ccccc2oc2c1oc1ccc(Cl)cc12 |  |  | inactive
11 | COc1ccc2c(c1)oc1c(=O)c3ccccc3oc12 |  |  | inactive
12 | O=C(O)c1ccc(OCC(=O)c2ccc(O)cc2)cc1 | 1.07 | 98.6% | 
13 | COc1ccc2c(=O)c3oc4ccc(I)cc4c3oc2c1 |  |  | inactive
14 | O=c1c2ccccc2oc2c1sc1ccccc12 |  |  | inactive
15 | N#Cc1c(F)cc(OCC(=O)c2ccc(O)cc2)cc1F | 1.03 | 94.2% | 
16 | N#Cc1ccc(OCC(=O)c2ccc(O)cc2)cc1 | 0.89 | 92.6% | 
17 | O=C(COc1ccc(Br)cc1Cl)c1ccc(O)cc1 | 0.95 | 93.3% | 
18 | COc1ccc2c(=O)c3oc4cc(I)ccc4c3oc2c1 |  |  | inactive
19 | NS(=O)(=O)c1ccc(OCC(=O)c2ccc(O)cc2)cc1 | 1.06 | 89.2% | 
20 | O=C(COc1cccc(O)c1)c1ccc(O)cc1 | 1.03 | 96.8% | 
21 | O=C(COc1ccc(O)cc1)c1ccc(O)cc1 | 1.06 | 88.1% | 
22 | Cc1cc(OCC(=O)c2ccc(O)cc2)ccc1I | 0.96 | 97.5% | 
23 | O=C(COc1ccc(Br)cc1)c1ccc(O)cc1 | 0.81 | 99.2% | 
